Test results as given in ChEMBL document CHEMBL5705906 (Nat Commun, 2017).
Activity calls are given as the source filed them. No cut-off for these calls is given here.

Legend:
[1] = system: BaF3; experiment: Inhibition of EGFR-C797S/T790M/L858R mutant expressed in mouse BaF3 cells assessed as inhibition of ERK phosphorylation at 10 to 1000 nM incubated for 6 hrs by Western blotting analysis; type: cell-based; conditions: dose 10-1000 nM
How it was run: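 Ba/F3 cells expressing EGFR-L858R-series mutants treated with inhibitors for 6 h. SDS lysates quantified by BCA, run on SDS-PAGE and blotted to PVDF. Probed for phospho-EGFR (Tyr1068), total EGFR and downstream phospho-proteins.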

[2] = Toxicity against SCID-beige mouse xenografted with human MGH121 cells expressing EGFR-C797S/T790M/del19 mutant assessed as change in body weight at 75 mg/kg, po administered for 40 days and measured twice weekly; type: organism-based; conditions: in vivo, 960 h, time 40 day
How it was run: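 SCID-beige mice with subcutaneous MGH121-res2 implants were randomized to vehicle or treatment at a mean tumour volume of ~200 mm³. […] Body weight was measured twice weekly, N=6 per group.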

[3] = system: BaF3; experiment: Inhibition of EGFR-C797S/T790M/del19 mutant in mouse BaF3 cells assessed as reduction in ERK phosphorylation incubated for 6 hrs by Western blotting analysis; type: cell-based
[4] = system: A-431; experiment: Anticancer activity against human A-431 cells assessed as reduction in cell viability at IC50 concentration incubated for 72 hrs by CellTiter-Glo assay; type: functional, cell-based
How it was run: (§1)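 Three-day CellTiter-Glo viability assay. Cells exposed to compound across a 10-dose range of 0.3 nM to 10 µM for 72 h. IC50 from nonlinear sigmoidal dose-response fit.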

[5] = system: BaF3; type: cell-based; conditions: Mus musculus, dose 10-1000 nM, time 6.0 hrs
[6] = Toxicity against Balb-c nu/nu mouse xenografted with human PC-9 cells expressing EGFR-C797S/T790M/del19 mutant assessed as change in body weight at 75 mg/kg, po administered for 60 days and measured twice weekly in presence of panitumumab; type: organism-based; conditions: in vivo, 1440 h, time 60 day
How it was run: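 Mice bearing subcutaneous PC9 triple-mutant tumours in Balb-c nu/nu hosts were randomized at ~200 mm³. […] Body weights were taken twice weekly, N=6 per group.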

[7] = system: BaF3; conditions: Mus musculus, dose 10-1000 nM, time 6.0 hrs
[8] = system: A549; experiment: Anticancer activity against human A549 cells assessed as reduction in cell viability at IC50 concentration incubated for 72 hrs by CellTiter-Glo assay; type: functional, cell-based; how it was run: as §1
[9] = system: PC-9; experiment: Inhibition of EGFR T790M/del19 mutant in human PC-9 cells assessed as reduction in ERK phosphorylation at 10 to 1000 nM by Western blotting analysis; type: cell-based; conditions: dose 10-1000 nM
[10] = system: BaF3; experiment: Inhibition of EGFR-C797S/T790M/del19 mutant in mouse BaF3 cells assessed as reduction in S6 phosphorylation incubated for 6 hrs by Western blotting analysis; type: cell-based
How it was run: (§2)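 Ba/F3 cells carrying the stated EGFR mutant were made IL-3-independent after 1 week of 7 µM blasticidin selection. They were grown in low-glucose DMEM with 10% FBS and exposed to inhibitor for 6 h. Cells were washed in cold PBS, lysed in SDS buffer (100 mM Tris, 1% SDS, 10% glycerol) and boiled 5 min. Protein was measured by BCA, run on SDS-PAGE, transferred to PVDF, blocked in 5% BSA or milk/TBS-T, and immunoblotted.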

[11] = system: PC-9; conditions: Homo sapiens, dose 75.0 mg/kg, route po, time 15.0 day
[12] = system: Epidermal growth factor receptor (Homo sapiens), P00533 [UNDEFINED MUTATION]; conditions: PC-9, dose 500.0 nM, time 48.0 hrs
Chain of Epidermal growth factor receptor (Homo sapiens), P00533 [UNDEFINED MUTATION] (P00533 whole entry, looked up, stated change not applied): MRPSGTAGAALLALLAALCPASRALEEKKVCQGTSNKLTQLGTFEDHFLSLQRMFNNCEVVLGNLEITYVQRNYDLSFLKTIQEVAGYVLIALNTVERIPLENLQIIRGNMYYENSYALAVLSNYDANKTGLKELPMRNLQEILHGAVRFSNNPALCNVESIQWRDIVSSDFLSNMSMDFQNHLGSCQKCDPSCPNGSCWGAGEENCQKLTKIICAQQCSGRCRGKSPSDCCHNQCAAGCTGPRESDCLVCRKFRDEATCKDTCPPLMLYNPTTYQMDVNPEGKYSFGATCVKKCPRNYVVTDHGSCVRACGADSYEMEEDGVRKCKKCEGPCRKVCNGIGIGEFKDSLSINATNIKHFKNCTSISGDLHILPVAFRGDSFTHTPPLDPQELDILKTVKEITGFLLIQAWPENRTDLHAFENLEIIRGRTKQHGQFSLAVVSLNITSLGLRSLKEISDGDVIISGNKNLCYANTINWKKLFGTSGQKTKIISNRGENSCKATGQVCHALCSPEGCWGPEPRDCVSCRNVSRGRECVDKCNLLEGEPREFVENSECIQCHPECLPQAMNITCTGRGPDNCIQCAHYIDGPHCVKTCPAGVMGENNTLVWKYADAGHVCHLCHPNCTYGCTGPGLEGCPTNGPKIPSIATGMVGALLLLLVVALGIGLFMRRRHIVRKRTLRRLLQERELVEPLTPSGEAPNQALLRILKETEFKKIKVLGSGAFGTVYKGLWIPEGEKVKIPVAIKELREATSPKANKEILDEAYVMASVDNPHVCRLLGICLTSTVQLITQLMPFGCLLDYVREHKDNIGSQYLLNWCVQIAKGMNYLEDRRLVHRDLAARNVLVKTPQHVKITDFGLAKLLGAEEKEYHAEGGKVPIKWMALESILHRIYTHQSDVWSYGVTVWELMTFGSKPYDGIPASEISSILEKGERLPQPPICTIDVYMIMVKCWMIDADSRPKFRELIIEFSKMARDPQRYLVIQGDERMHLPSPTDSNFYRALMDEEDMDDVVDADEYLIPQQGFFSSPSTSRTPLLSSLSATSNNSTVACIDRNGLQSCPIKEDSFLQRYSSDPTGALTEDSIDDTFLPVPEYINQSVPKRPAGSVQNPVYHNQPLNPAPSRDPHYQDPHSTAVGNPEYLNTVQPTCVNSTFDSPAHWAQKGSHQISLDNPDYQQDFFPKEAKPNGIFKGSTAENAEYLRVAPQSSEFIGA

[13] = system: BaF3; conditions: Mus musculus, dose 30-1000 nM, time 6.0 hrs
[14] = system: BaF3; experiment: Inhibition of EGFR-T790M/del19 mutant in mouse BaF3 cells assessed as inhibition of Akt phosphorylation at 10 to 1000 nM incubated for 6 hrs by Western blotting analysis; type: cell-based; conditions: dose 10-1000 nM; how it was run: as §2
[15] = system: MGH121; experiment: Anti-tumor activity against human MGH121 cells expressing EGFR-C797S/T790M/del19 mutant xenografted in SCID-beige mouse assessed as tumor shrinkage at 75 mg/kg, po administered for 40 days and measured twice weekly in presence of cetuximab; type: functional, organism-based; conditions: time 40.0 day
How it was run: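 MGH121-res2 cells (EGFR-C797S/T790M/del19) implanted s.c. in SCID-beige mice. Randomized at mean tumour ~200 mm³. […] Tumour volume 0.5×length×width² and body weight measured twice weekly. N = 6, mean ± s.d. Mann-Whitney U test on day 42.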

[16] = system: BaF3; experiment: Inhibition of EGFR-del19 mutant in mouse BaF3 cells assessed as inhibition of S6 phosphorylation at 10 to 1000 nM incubated for 6 hrs by Western blotting analysis; type: cell-based; conditions: dose 10-1000 nM; how it was run: as §2
[17] = system: Epidermal growth factor receptor (Homo sapiens), P00533 [UNDEFINED MUTATION]; conditions: MGH121, dose 10-1000 nM
[18] = system: BaF3; experiment: Inhibition of EGFR-del19 mutant in mouse BaF3 cells assessed as inhibition of Akt phosphorylation at 10 to 1000 nM incubated for 6 hrs by Western blotting analysis; type: cell-based; conditions: dose 10-1000 nM; how it was run: as §2
[19] = system: PC-9; conditions: Homo sapiens, dose 75.0 mg/kg, route po, time 15.0 day; remark: listed apart in the source
[20] = system: PC-9; conditions: Homo sapiens, dose 75.0 mg/kg, route po, time 60.0 day
[21] = system: Epidermal growth factor receptor (Homo sapiens), P00533 [UNDEFINED MUTATION]; conditions: MGH121, dose 10-1000 nM; remark: listed apart in the source
[22] = system: Epidermal growth factor receptor (Homo sapiens), P00533 [UNDEFINED MUTATION]; conditions: PC-9, dose 500.0 nM, time 48.0 hrs; remark: listed apart in the source
[23] = system: Epidermal growth factor receptor (Homo sapiens), P00533 [UNDEFINED MUTATION]; conditions: MGH121, dose 500.0 nM, time 6-48 hrs, TDE = time-dependent effect
[24] = system: PC-9; experiment: Inhibition of EGFR T790M/del19 mutant in human PC-9 cells assessed as reduction in S6 phosphorylation at 10 to 1000 nM by Western blotting analysis; type: cell-based; conditions: dose 10-1000 nM
[25] = system: Epidermal growth factor receptor (Homo sapiens), P00533 [UNDEFINED MUTATION]; conditions: MGH121, dose 500.0 nM, time 48.0 hrs
[26] = system: BaF3; conditions: Mus musculus, dose 10-1000 nM
[27] = system: BaF3; conditions: Mus musculus, dose 10-1000 nM, time 6.0 hrs; remark: listed apart in the source
[28] = biological target: Epidermal growth factor receptor (Homo sapiens) (UniProt P00533); conditions: dose 0.01-10000 nM, time 10.0 min
Chain of Epidermal growth factor receptor (Homo sapiens) (P00533 whole entry): as the sequence (P00533 whole entry, looked up, stated change not applied) above

[29] = system: Epidermal growth factor receptor (Homo sapiens), P00533 [UNDEFINED MUTATION]; conditions: PC-9, dose 10-1000 nM

Q: What does the source list for COc1cc(N2CCC(N3CCN(C)CC3)CC2)ccc1Nc1ncc(Cl)c(Nc2ccccc2P(C)(C)=O)n1 [BRIGATINIB]?
A: inhibition [1]: Active; Activity [2]: Non-Toxic; inhibition [3]: Dose-Dependent Effect; Activity [4]: Active; inhibition [5]: Active; Activity [6]: Non-Toxic; inhibition [7]: Active; Activity [8]: Active; inhibition [9]: Active; inhibition [10]: Dose-Dependent Effect; inhibition [11]: Active; inhibition [12]: Active; inhibition [13]: Active; inhibition [14]: Active; Activity [15]: Active; inhibition [16]: Active; inhibition [17]: Active; inhibition [18]: Active; inhibition [19]: Active; inhibition [20]: Active; inhibition [21]: Active; inhibition [22]: Active; inhibition [23]: Tde; inhibition [24]: Active; inhibition [25]: Active; inhibition [26]: Dose-Dependent Effect; inhibition [27]: Active; inhibition [28]: Dose-Dependent Effect; inhibition [29]: Active
